pIC50: −log10 of the molar value.
Columns and labels:
[1] = Ratio of IC50 for photosynthetic electron transport in active intact chloroplast thylakoid membrane of Spinacea oleracea L. leaves to IC50 for Pythium ultimum ATCC 58812
Globisporangium ultimum [2] = test: Antifungal activity against logarithmic phase of Pythium ultimum Trow ATCC 58812 assessed as growth inhibition measured at 5 days post-drug treatment; format: functional, organism-based; conditions: ATCC 58812, 120 h
Method in brief: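 Log-phase mycelium grown on cellophane over PDA (pH 5.6, 26 ± 1 °C) moved to PDA containing compound at 10, 50 and 100 µg mL^-1 final, with 0.1% DMSO in test and control media. Colony diameter was measured daily for 5 days, in triplicate, relative to untreated controls. IC50 came from curves of activity (%) versus log inhibitor concentration.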

Botrytis cinerea [3] = test: Antifungal activity against logarithmic phase of Botryotinia fuckeliana ATCC 48339 assessed as growth inhibition at 100 ug/ml measured at 5 days post-drug treatment; format: functional; conditions: ATCC 48339, 120 h, read-out: GI
Method in brief: (§1)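 Log-phase mycelium (from 10 mm stationary-phase disks grown on cellophane over PDA, pH 5.6, 26 ± 1 °C) moved to PDA with compound added from DMSO stock at 45 °C. Final concentrations were 10, 50 or 100 µg mL^-1, with 0.1% DMSO in test and control media. Colony diameter was read daily for 5 days, in triplicate, as % of untreated control.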

Globisporangium ultimum [4] = test: Antifungal activity against logarithmic phase of Pythium ultimum ATCC 58812 assessed as growth inhibition at 100 ug/ml measured at 5 days post-drug treatment; format: functional; conditions: ATCC 58812, 120 h, read-out: GI; method in brief: as §1
Pyricularia grisea [5] = test: microbe, parasite or virus in culture; format: functional; conditions: ATCC 64413, 120 h, read-out: GI
Pyricularia grisea [6] = test: microbe, parasite or virus in culture; format: functional; conditions: ATCC 64413, 120 h, read-out: GI; remark: listed apart in the source
Pyricularia grisea [7] = test: microbe, parasite or virus in culture; format: functional; conditions: ATCC 64413, 120 h, read-out: GI; remark: listed apart in the source
[8] = In vitro inhibition of basal rate of photosynthetic electron transport (Hill reaction) in active intact chloroplast thylakoid membrane of Spinacia oleracea (spinach) leaves assessed as inhibition of light-driven ferricyanide reduction at 5 uM measured at 24 degC at 30 s intervals for 10 min (reference value: 100 +/-3.1%)
Globisporangium ultimum [9] = test: Antifungal activity against logarithmic phase of Pythium ultimum ATCC 58812 assessed as growth inhibition at 10 ug/ml measured at 5 days post-drug treatment; format: functional; conditions: ATCC 58812, 120 h, read-out: GI; method in brief: as §1
Botrytis cinerea [10] = test: Antifungal activity against logarithmic phase of Botryotinia fuckeliana ATCC 48339 assessed as growth inhibition at 50 ug/ml measured at 5 days post-drug treatment; format: functional; conditions: ATCC 48339, 120 h, read-out: GI; method in brief: as §1
Botrytis cinerea [11] = test: Antifungal activity against logarithmic phase of Botryotinia fuckeliana ATCC 48339 assessed as growth inhibition at 10 ug/ml measured at 5 days post-drug treatment; format: functional; conditions: ATCC 48339, 120 h, read-out: GI; method in brief: as §1
Globisporangium ultimum [12] = test: Antifungal activity against logarithmic phase of Pythium ultimum ATCC 58812 assessed as growth inhibition at 50 ug/ml measured at 5 days post-drug treatment; format: functional; conditions: ATCC 58812, 120 h, read-out: GI; method in brief: as §1

Q: Which results are given for `Cc1c(C(=O)O)c(C(=O)NC(C)(C)C)nn1-c1ccc(Cl)cc1`?
A: Ratio IC50 [1]: 25; pIC50 (Globisporangium ultimum [2]): 4.42; inhibition of growth at 100 µg/mL (Botrytis cinerea [3]): 49.9%; inhibition of growth at 100 µg/mL (Globisporangium ultimum [4]): 69.3%; inhibition of growth at 50 µg/mL (Pyricularia grisea [5]): 31.5%; inhibition of growth at 100 µg/mL (Pyricularia grisea [6]): 33.2%; inhibition of growth at 10 µg/mL (Pyricularia grisea [7]): 20.9%; pIC50 [8]: 3.02; inhibition of growth at 10 µg/mL (Globisporangium ultimum [9]): 47.2%; inhibition of growth at 50 µg/mL (Botrytis cinerea [10]): 49.3%; inhibition of growth at 10 µg/mL (Botrytis cinerea [11]): 45.6%; inhibition of growth at 50 µg/mL (Globisporangium ultimum [12]): 69.3%
